Experimental data as given in PMC10463567 (Journal of medicinal chemistry, 2023).
“And” between values parts separate entries of the source, which are not always exact repeats. Equal values may be shown once. “Also recorded” adds a separate entry of the source. Where a name gives a salt, the structure may show the parent alone.

What was measured:
[1] = system: ZIKV (FLR strain, Colombia, 2015); assay: Anti-ZIKV; type: cell-based, Zika virus; conditions: Vero cells; for % inhibition of ZIKV at 10 μM: ZIKV FLV (FLR) strain, viral titer vs untreated
Vero cells = assay: Cytotoxicity to Vero cells in the anti-ZIKV screen; type: cell-based, monkey; conditions: 10 μM screen; in Table 2 printed in the % inhibition at 10 μM column
Procedure, shortened: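 Cytopathic effect and cell death were scored by microscope, with MTT to quantitate viable cells. Compounds giving CPE-like phenotype or cell death at 10 μM were flagged as cytotoxic.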

ZIKV (FLV strain) = assay: Time-of-addition; type: cell-based, Zika virus; conditions: 1 μM, added together with virus, Vero cells
[2] = system: Zika virus NS5, NS3 and capsid proteins; assay: Western blot of viral NS5, NS3 and capsid proteins in ZIKV-infected Vero cells; type: cell-based; conditions: 48h
ZIKV RNA = assay: Quantitative RT-PCR of ZIKV RNA copies in supernatant of infected Vero cells; type: cell-based, Zika virus
Procedure, shortened: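 Viral RNA was extracted with TRIzol from 50 μL of culture supernatant. One-step TaqMan RT-qPCR used ZIKV-specific primers and probe amplifying envelope gene region 3. ZIKV RNA was expressed as copies/mL, calculated from a standard curve.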

ZIKV = assay: Anti-ZIKV activity in Vero cells with added glutathione; type: cell-based, Zika virus; conditions: 1 mM GSH in culture media
Procedure, shortened: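 ZIKV (FLR strain) infected Vero cells were given test compound in culture medium supplemented with 1 mM glutathione, a nucleophilic thiol, to test whether the compound acts by covalent reaction. Anti-ZIKV activity was read in the cell-based antiviral assay.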

## COc1ccc2nc(/C=C/c3cccc(OC)n3)n(-c3cccc(C(C)(C)C)c3)c(=O)c2c1 [Compound 21, 6-Methoxy-3-(3-tert-butylphenyl)-2-[2-(6-methoxyl-2-pyridinyl)ethenyl]-4(3H)-quinazolinone]
[1]; 10 μM
  % inhibition of ZIKV at 10 μM: inactive

## 3-(3-tert-Butylphenyl)-2-[2-(1-naphthyl)ethenyl]-4(3H)-quinazolinone [Compound 19]
[1]; 10 μM, 10 µM
  % inhibition of ZIKV at 10 μM: 68% and 68.4%

## COc1cccc(/C=C/c2nc3ccc(N4CCN(C)CC4)cc3c(=O)n2-c2cccc(C(C)(C)C)c2)n1 [Compound 26, 6-(4-Methylpiperazin-1-yl)-3-(3-tert-butylphenyl)-2-[2-(6-methoxyl-2-pyridinyl)ethenyl]-4(3H)-quinazolinone]
Vero cells
  Cytotoxicity to Vero cells: Cytotoxic

## COc1cccc(CCc2nc3ccc(N4CCOCC4)cc3c(=O)n2-c2cccc(C(C)(C)C)c2)n1 [Compound 54, 6-Morpholino-3-(3-tert-butylphenyl)-2-[2-(6-methoxypyridin-2-yl)ethyl]-4(3H)-quinazolinone]
[1]; 10 μM
  % inhibition of ZIKV at 10 μM: inactive

## CC(C)(C)c1cccc(-n2c(/C=C/c3cccnc3)nc3ccccc3c2=O)c1 [Compound 12, 3-(3-tert-Butylphenyl)-2-[2-(3-pyridinyl)ethenyl]-4(3H)-quinazolinone]
[1]; 10 μM
  % inhibition of ZIKV at 10 μM: inactive

## CC(C)(C)c1cccc(-n2c(/C=C/c3ccc(C(F)(F)F)cc3)nc3ccc(N4CCCCC4)cc3c2=O)c1 [Compound 36]
[1]; 10 μM, 10 µM
  % inhibition of ZIKV at 10 μM: 90%

## COc1cccc(/C=C/c2nc3ccc(Cl)cc3c(=O)n2-c2cccc(C(C)(C)C)c2)n1 [Compound 20, 6-Chloro-3-(3-tert-butylphenyl)-2-[2-(6-methoxyl-2-pyridinyl)ethenyl]-4(3H)-quinazolinone]
[1]; 10 μM
  % inhibition of ZIKV at 10 μM: inactive

## 6-(4-Methylpiperazin-1-yl)-3-(3-tert-butylphenyl)-2-(2,6-dimethoxystyryl)-4(3H)-quinazolinone [Compound 40]
Vero cells
  Cytotoxicity to Vero cells: Cytotoxic

## CCN(CC)c1ccc2nc(/C=C/c3cccc(OC)n3)n(-c3cccc(C(C)(C)C)c3)c(=O)c2c1 [Compound 1, 6-Diethylamino-3-(3-tert-butylphenyl)-2-[2-(6-methoxyl-2-pyridinyl)ethenyl]-4(3H)-quinazolinone]
[1]; 10 μM
  fold activity enhancement to inhibit ZIKV replication compared to unsubstituted compound 11: ≥ 1,000 fold

## COc1cccc(/C=C/c2nc3ccc(-c4ccncc4)cc3c(=O)n2-c2cccc(C(C)(C)C)c2)n1 [Compound 29, 6-(Pyridin-4-yl)-3-(3-tert-butylphenyl)-2-[2-(6-methoxypyridin-2-yl)vinyl]-4(3H)-quinazolinone dihydrochloride]
[1]; 10 μM
  % inhibition of ZIKV at 10 μM: inactive

## 3-(3-tert-Butylphenyl)-2-[2-(4-trifluoromethyl-3-pyridinyl)ethenyl]-4(3H)-quinazolinone [Compound 3]
[1]; 10 μM
  % inhibition of ZIKV at 10 μM: 90.0%

## COc1cccc(CCc2nc3ccc(N4CCCCC4)cc3c(=O)n2-c2cccc(C(C)(C)C)c2)n1 [Compound 53, 6-(Piperidin-1-yl)-3-(3-tert-butylphenyl)-2-[2-(6-methoxypyridin-2-yl)ethyl]-4(3H)-quinazolinone]
[1]; 10 μM
  % inhibition of ZIKV at 10 μM: inactive

## COc1cccc(/C=C/c2nc3ccc(N4CCNCC4)cc3c(=O)n2-c2cccc(C(C)(C)C)c2)n1 [Compound 25, 6-(Piperazin-1-yl)-3-(3-tert-butylphenyl)-2-[2-(6-methoxyl-2-pyridinyl)ethenyl]-4(3H)-quinazolinone hydrochloride]
Vero cells
  Cytotoxicity to Vero cells: significant cytotoxicity; also recorded: Cytotoxic

## CC(C)(C)c1cccc(-n2c(/C=C/c3ccccc3)nc3ccccc3c2=O)c1 [Compound 15, 3-(3-tert-Butylphenyl)-2-(2-phenylethenyl)-4(3H)-quinazolinone]
[1]; 10 μM
  % inhibition of ZIKV at 10 μM: inactive

## 3-(3-tert-Butylphenyl)-2-[2-(3-methoxyl-2-pyridinyl)ethenyl]-4(3H)-quinazolinone [Compound 11]
[1]; 10 μM
  % inhibition of ZIKV at 10 μM: 0%

## COc1cccc(-c2ccc3nc(/C=C/c4cccc(OC)n4)n(-c4cccc(C(C)(C)C)c4)c(=O)c3c2)c1 [Compound 30, 6-(3-Methoxyphenyl)-3-(3-tert-butylphenyl)-2-[2-(6-methoxypyridin-2-yl)vinyl]-4(3H)-quinazolinone]
[1]; 10 μM
  % inhibition of ZIKV at 10 μM: inactive

## 6-(Piperidin-1-yl)-3-(3-tert-butylphenyl)-2-(2,6-dimethoxystyryl)-4(3H)-quinazolinone [Compound 39]
[1]; 10 μM
  % inhibition of ZIKV at 10 μM: 96.8%

## COc1cccc(/C=C/c2nc3ccc(N4CCOCC4)cc3c(=O)n2-c2cccc(C(C)(C)C)c2)n1 [Compound 27, 6-Morpholino-3-(3-tert-butylphenyl)-2-[2-(6-methoxyl-2-pyridinyl)ethenyl]-4(3H)-quinazolinone]
ZIKV (FLV strain)
  viral titer reduction, 2h-pretreatment: ≥ 90%
[2]
  cellular levels of viral NS5, NS3 and capsid proteins: significantly reduce
[1]; ZIKV-FLR, EC50 comparison
  fold more potent antiviral activity than compound 22: ~ 4 ×
ZIKV RNA
  ZIKV RNA copies in the supernatant: dose-dependently reduce
Vero cells
  Cytotoxicity to Vero cells: without cytotoxicity
ZIKV
  anti-ZIKV activity in the presence of GSH: not affected

## COc1cccc(/C=C/c2nc3ccc(N4CCC(N5CCOCC5)CC4)cc3c(=O)n2-c2cccc(C(C)(C)C)c2)n1 [Compound 28, 6-(4-Morpholinopiperidin-1-yl)-3-(3-tert-butylphenyl)-2-[2-(6-methoxyl-2-pyridinyl)ethenyl]-4(3H)-quinazolinone]
Vero cells
  Cytotoxicity to Vero cells: without cytotoxicity

## COc1cccc(/C=C/c2nc3ccc(N4CCCCC4)cc3c(=O)n2-c2cccc(C(C)(C)C)c2)n1 [Compound 22, 6-(Piperidin-1-yl)-3-(3-tert-butylphenyl)-2-[2-(6-methoxyl-2-pyridinyl)ethenyl]-4(3H)-quinazolinone]
ZIKV RNA
  ZIKV RNA copies in the supernatant: dose-dependently reduce
